Screening data from PubChem.
DENV2 CPE rescue: protects cells from dengue virus 2 cytopathic effect. hit rate 1.7% among 350,000. CPE inhibition, % at 9.99 µM. DENV2-infected cells, cytopathic effect rescue, plate reader; in the data active means CPE inhibition above about 20%, passing the limit was not always enough; inconclusive means no clear call, values can overlap the other calls; tested in BHK-21 cells
SIRT5 block: sirtuin-5 (human) deacylase inhibition. inhibition, % at 15 µM. Purified SirT5, succinyl-peptide AMC, trypsin-coupled fluorescence. hit rate 1.1% among 330,000. AID 652115; in the data active means inhibition above about 15%; inconclusive means no clear call, values can overlap the other calls
E-sel inducer: E-selectin induction on HUVECs. AID 686992. HUVEC E-selectin immunofluorescence imaging; normalized: neutral wells 0, TNF-alpha wells 100. P16581. activation, % at 7.58 µM. hit rate 0.37% among 260,000;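 active means mean E-selectin-positive cell signal at least 10% of the positive control, reached in at least 60% of replicates, without over 20% cell loss; inconclusive means no rule given, readout overlaps actives, possibly toxicity-flagged; inactive means the rest, including those meeting only one limit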
Target sequence (P16581 whole entry, looked up): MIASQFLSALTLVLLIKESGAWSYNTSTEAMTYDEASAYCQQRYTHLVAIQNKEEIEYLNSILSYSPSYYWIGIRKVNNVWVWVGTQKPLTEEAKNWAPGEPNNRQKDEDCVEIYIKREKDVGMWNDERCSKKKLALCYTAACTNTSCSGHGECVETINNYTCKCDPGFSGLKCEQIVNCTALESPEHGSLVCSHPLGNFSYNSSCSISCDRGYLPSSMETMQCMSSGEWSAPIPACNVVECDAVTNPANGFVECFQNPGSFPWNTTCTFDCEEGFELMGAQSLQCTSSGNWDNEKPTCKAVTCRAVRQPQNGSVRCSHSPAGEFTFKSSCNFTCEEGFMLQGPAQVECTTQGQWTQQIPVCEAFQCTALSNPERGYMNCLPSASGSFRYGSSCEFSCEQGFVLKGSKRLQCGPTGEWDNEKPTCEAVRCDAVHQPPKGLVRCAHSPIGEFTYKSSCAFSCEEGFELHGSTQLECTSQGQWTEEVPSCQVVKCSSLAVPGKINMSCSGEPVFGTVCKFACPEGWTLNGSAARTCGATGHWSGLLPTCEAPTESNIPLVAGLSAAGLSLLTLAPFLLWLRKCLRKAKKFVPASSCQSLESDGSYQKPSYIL
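Material: HUVEC primary endothelial cells; Amount: 3,000 cells per well; Dosing: single concentration; Medium: EGM-2 growth medium on 0.1% gelatin-coated wells; Read-out basis: percent E-selectin-positive cells; Signal: immunofluorescence imaging; Control set: TNF-alpha, DMSO.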
Of the large screens only hits and unclear results are named; the others gave an inactive call. In the library only some 2.8% were active in any assay of this set; here they are far more common.

O=C(C[C@@H]1CC[C@H](NC(=O)C2CCOCC2)[C@H](CO)O1)NCc1ccncc1	DENV2 CPE rescue inconclusive
CCOc1cc(/C=N/NC(=O)c2ccc(CN3CCOCC3)cc2)ccc1OC	none (no result: E-sel inducer)
CCN(C(=O)CSc1nncn1-c1ccccc1)C1CCS(=O)(=O)C1 (stereo unspecified)	DENV2 CPE rescue 85 (no result: E-sel inducer)
OC[C@H]1O[C@H](OCCc2ccc(O)cc2)[C@H](O)[C@@H](O)[C@@H]1O	none (no result: SIRT5 block)
C[C@@H]1CN([C@H](C)CO)C(=O)CCCn2nncc2CO[C@@H]1CN(C)Cc1ccc(O)cc1	none
Cc1ccccc1S(=O)(=O)N[C@@H]1CC[C@@H](CCn2cc(-c3ccccc3)nn2)O[C@@H]1CO	none
C[C@@H]1CCCCO[C@H](CN(C)C(=O)C2CCCCC2)[C@@H](C)CN([C@H](C)CO)C(=O)c2cc(NS(=O)(=O)c3ccc(Cl)cc3)ccc2O1	none
CO[C@@H]1CN(C)C(=O)c2cc(NC(=O)C3CC3)ccc2OC[C@H](C)N(C(=O)CN2CCOCC2)C[C@H]1C	none
C[C@@H]1CN([C@H](C)CO)C(=O)Cc2cc(NC(=O)Cc3ccccc3)ccc2O[C@H]1CN(C)Cc1ccc(Cl)c(Cl)c1	DENV2 CPE rescue 27.5
O=C(C[C@H]1CC[C@@H]2[C@H](COC[C@H](O)CN2CC2CCOCC2)O1)N1CCOCC1	DENV2 CPE rescue 49
CCNC(=O)C[C@H]1CC[C@H]2[C@H](COc3ccc(NC(=O)Nc4ccccc4OC)cc3C(=O)N2C)O1	none
C[C@@H]1CN([C@@H](C)CO)C(=O)c2cc(C#CC3CCCC3)cnc2O[C@@H]1CN(C)C(=O)Nc1ccccc1	none
Cc1ccc(S(=O)(=O)Nc2ccc3c(c2)C(=O)N([C@H](C)CO)C[C@@H](C)[C@@H](CN(C)S(=O)(=O)c2cn(C)cn2)O3)cc1	none
CCN(CC(=O)Nc1c(F)cccc1F)C(=O)c1ccc(C(F)(F)F)cc1	none
CCC(=O)N1[C@@H]2CN(C(=O)c3cccc(OC)c3)c3ccccc3[C@@H]2[C@@H]1CO	none
COC(=O)c1c(NC(=O)CC2Sc3ccc(C(F)(F)F)cc3NC2=O)sc(C)c1C (stereo unspecified)	DENV2 CPE rescue 25 (no result: SIRT5 block, E-sel inducer)
COc1ccc(NS(=O)(=O)c2cccc(C(=O)N3CCCC(C)C3)c2)cc1 (stereo unspecified)	SIRT5 block 19 (no result: E-sel inducer)
COc1ccc(-n2ccc(=O)c(C(=O)O)n2)cc1	none (no result: E-sel inducer)
CCC(=O)N1C[C@H]2[C@@H](c3ccccc31)[C@H](CO)N2Cc1cc(F)ccc1F	SIRT5 block 16
C[C@@H]1CN([C@@H](C)CO)C(=O)c2cc(NS(C)(=O)=O)ccc2O[C@@H](C)CCCCO[C@@H]1CN(C)C	DENV2 CPE rescue inconclusive, SIRT5 block 25.5
CCN(CC(=O)Nc1c(F)cccc1F)C(=O)c1ccc2c(c1)NC(=O)C(C)S2 (stereo unspecified)	SIRT5 block 27 (no result: E-sel inducer)
Cc1noc(C)c1NC(=O)Nc1ccc2c(c1)CC(=O)N([C@@H](C)CO)C[C@H](C)[C@H](CN(C)CC1CCCCC1)O2	none
CO[C@H]1CN(C)C(=O)c2cc(NC(=O)NC(C)C)ccc2OC[C@H](C)N(C(=O)CC2CC2)C[C@H]1C	none
Cc1ccccc1S(=O)(=O)N1CC[C@H]2[C@@H](CO)N(C)c3ccc(Br)cc3[C@H]21	DENV2 CPE rescue 142.6 (no result: SIRT5 block)
CC(C)NC(=O)N1[C@@H](CO)[C@H](c2ccccc2)[C@@H]1CNC(=O)CN(C)C	none (no result: SIRT5 block)
CO[C@H]1CN(C)C(=O)c2cc(NC(C)=O)ccc2OC[C@@H](C)N(Cc2ccccc2C(=O)O)C[C@@H]1C	none
COc1ccc2c3c(n(C)c2c1)[C@@H](CO)N(C(=O)CN1CCOCC1)CC31CN(C(C)=O)C1	none
CCS(=O)(=O)N1CCCCN2[C@H](CO)[C@H](c3ccc(-c4ccc(C#N)cc4)cc3)[C@H]2C1	DENV2 CPE rescue 55
C[C@@H]1CN([C@@H](C)CO)C(=O)c2cccc(NC(=O)c3ccncc3)c2O[C@@H]1CN(C)C(=O)NC1CCCCC1	none (no result: E-sel inducer)
CCCNC(=O)N1CC2(CCN(C(=O)c3cnccn3)CC2)c2c([nH]c3cc(OC)ccc23)[C@@H]1CO	none
C[C@@H]1CN([C@@H](C)CO)C(=O)c2cc(NC(=O)c3ccncc3)ccc2O[C@@H](C)CCCCO[C@H]1CN(C)Cc1ccccc1	none
O=C(NCCC1CCCCN1S(=O)(=O)c1ccccc1)C(=O)NCc1ccccn1 (stereo unspecified)	DENV2 CPE rescue 92 (no result: E-sel inducer)
COc1ccc(S(=O)(=O)Nc2ccc3c(c2)C(=O)N([C@@H](C)CO)C[C@H](C)[C@H](CN(C)Cc2ccc(Cl)c(Cl)c2)OCCCC[C@@H](C)O3)cc1	none (no result: SIRT5 block)
CO[C@H]1CN(C)C(=O)c2cc(NC(=O)NC(C)C)ccc2OC[C@H](C)N(Cc2ccccc2)C[C@H]1C	none
COc1ccc(OC(=O)N(C)C[C@H]2OCc3cn(nn3)CCCC(=O)N([C@@H](C)CO)C[C@H]2C)cc1	none
